Shown are actives, neighbours in structure and some others; about 2.4% of the full set was active somewhere.
SUMO1-SIM PPI = modulators of SUMO1 protein-protein interactions, primary screen, biochemical, uHTS; Small ubiquitin-related modifier 1 (Homo sapiens), P63165; SUMO1 binding to a labelled peptide, TR-FRET, 1 h; inhibition, % at 20 µM; 360,000 tested, 0.33% active; in the data active = inhibition above about 37%
Target sequence (P63165 whole entry, looked up): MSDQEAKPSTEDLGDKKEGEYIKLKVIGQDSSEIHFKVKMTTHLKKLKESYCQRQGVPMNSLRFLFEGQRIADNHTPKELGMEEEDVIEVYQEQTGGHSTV
NadD inh = inhibitors of S. aureus NadD, primary screen, biochemical, colorimetric, uHTS | Nicotinate-nucleotide adenylyltransferase NadD (Staphylococcus aureus N315) | purified NadD enzyme, colorimetric absorbance read-out | inhibition, % at 20 µM | 360,000 tested, 0.78% active; in the data active = inhibition above about 26%
DNMT1 block = human DNMT1 methyltransferase inhibitors, primary screen, biochemical, molecular beacon, fluorescence, HinP1I cleavage, uHTS; inhibition (reported as % activation of signal), % at 10 µM; 360,000 tested, 0.83% active; in the data active = inhibition above about 50%
STEP block = STEP phosphatase inhibitors, primary screen, biochemical, fluorescence intensity, uHTS; AID 588621, 2011; 360,000 tested, 0.25% active; inhibition, % at 20 µM; Tyrosine-protein phosphatase non-receptor type 5 (Homo sapiens), P54829; recombinant STEP, OMFP fluorogenic substrate;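 active = inhibition at 20 µM, scaled per plate between control wells, above about 37%, limit read from the data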;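 note: 0% = DMSO with enzyme and substrate and 100% = substrate only without enzyme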
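Material: STEP (striatal-enriched tyrosine phosphatase) enzyme, cell-free; Compound dosing: 20 µM single dose in 1% DMSO; Technique: fluorescence read at 480 nm ex / 540 nm em; Times: reaction 20 min, ambient temperature; Medium: 50 mM Bis-Tris pH 6.0 with 2.5 mM DTT and 0.005% Tween 20; Also added: OMFP at 25 µM.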
LMPTP block = LMPTP phosphatase inhibitors, primary screen, biochemical, fluorescence intensity, uHTS. Low molecular weight phosphotyrosine protein phosphatase (Homo sapiens), P24666. recombinant LMPTP-A, OMFP fluorogenic substrate. inhibition, % at 20 µM. 360,000 tested, 0.22% active;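 active = compounds that cut the enzyme signal by at least half of the control window in the single-dose screen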;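 note: plate controls were DMSO wells with enzyme plus substrate for no effect and substrate without enzyme for full effect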
Target sequence (P24666 whole entry, looked up): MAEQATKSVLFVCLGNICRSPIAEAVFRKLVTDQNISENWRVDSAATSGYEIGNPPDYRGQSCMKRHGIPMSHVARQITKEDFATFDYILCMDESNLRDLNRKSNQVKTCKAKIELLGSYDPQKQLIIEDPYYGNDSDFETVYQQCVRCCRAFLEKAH
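test system = LMPTP-A | amount = 0.625 nM LMPTP-A final | reagent = fluorogenic phosphatase substrate OMFP at 400 µM final | incubation = 50 min at room temperature | benchmarks = no-enzyme low control, uninhibited high control | medium = Bis-Tris pH 6.0, DTT, detergent | signal = fluorescence intensity of OMFP turnover product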
Scp-1 inhibitor = Scp-1 phosphatase inhibitors, primary screen, biochemical, colorimetric, uHTS. Recombinant Scp1, phosphopeptide, malachite green phosphate absorbance. inhibition, % at 20 µM. 340,000 tested, 0.88% active. AID 493091, 2011. Carboxy-terminal domain RNA polymerase II polypeptide A small phosphatase 1 (Homo …;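 active = inhibition above about 50% at 20 µM, limit read from the data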;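 note: plate controls were DMSO wells with enzyme for no effect and wells lacking enzyme for full effect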
Target sequence (Q9GZU7 76-261 limits assumed): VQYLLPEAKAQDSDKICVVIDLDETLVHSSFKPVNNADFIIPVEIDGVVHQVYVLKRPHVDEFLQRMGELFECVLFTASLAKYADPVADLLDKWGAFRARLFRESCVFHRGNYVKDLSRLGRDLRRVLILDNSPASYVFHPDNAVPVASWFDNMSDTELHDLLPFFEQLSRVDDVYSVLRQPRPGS
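System: truncated SCP-1 phosphatase (76-261aa); medium: Tris acetate buffer pH 5.5 with MgCl2 and Tween-20; incubation: 45 min room-temperature reaction, 5 min colour, 30 min stabiliser; compound: single 20 µM dose, 1% DMSO; reagent: Phosphorylated 17-residue peptide substrate; read-out: % inhibition at 20 µM; technique: colorimetric free-phosphate detection, absorbance 630 nm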
Scp1 confirm = Scp-1 phosphatase inhibitors, retest, confirmation, biochemical, colorimetric, single concentration. shares compounds with Scp-1 inhibitor. recombinant SCP-1 catalytic domain, phosphate release, malachite green absorbance. AID 540281, 2011. 2,500 tested, 61% active. inhibition, % at 20 µM;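 active = inhibition of at least 30% at 20 µM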;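 note: plate controls were DMSO with enzyme for no effect and buffer wells lacking enzyme for full effect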
Scp-1 MG ctr = colorimetric readout interference by compounds, confirmation, artefact control for Scp-1 inhibitor project, biochemical, single concentration | shares compounds with Scp-1 inhibitor | Colorimetric interference counterscreen, malachite green absorbance 630 nm | apparent inhibition (interference), % at 20 µM | 2,500 tested, under 10 active;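 active = inhibition of at least 30% at 20 µM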;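 note: compounds added after enzyme reaction finished so only phosphate colour detection is probed; plate controls were DMSO wells with completed Scp-1 reaction for no effect and substrate wells lacking enzyme for full effect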
Scp1 DSF = Scp-1 binding by thermal shift, confirmation, orthogonal assay for Scp-1 inhibitor project, biophysical, differential scanning fluorimetry; Recombinant SCP1, Sypro Orange thermal shift Tm; thermal shift relative to vanadate control, % at 40 µM; shares compounds with Scp-1 inhibitor; 1,500 tested, 25% active;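 active = substances whose mean melting-temperature shift, as a percentage of the reference inhibitor's shift, reaches about 5.3%, limit read from the data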;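 note: 0% = Tm of DMSO wells and 100% = Tm with sodium orthovanadate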
DNMT1 interf DR = spectral interference with molecular beacon fluorescence, dose response, artefact control for DNMT1 inhibitor project, biochemical, fluorescent molecular beacon. shares compounds with DNMT1 block. spectral interference counter-screen. IC50, µM. 200 tested, under 10 active. AID 602382, 2012
DNMT1 confirm = DNMT1 methyltransferase inhibitor retest, confirmation, biochemical, molecular beacon, fluorescence, single concentration | shares compounds with DNMT1 block | DNMT1 molecular beacon HinP1I cleavage | inhibition, % at 10 µM | 2,300 tested, 8% active | AID 602385, 2012;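 active = average inhibition of at least 30% in the single-concentration confirmation test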
DNMT1 interf = counter-screen for DNMT1 inhibitors: spectral interference | shares compounds with DNMT1 block | DNMT1 molecular beacon spectral interference counterscreen, fluorescence 485/520 | activation (fluorescence interference), % at 10 µM | 2,300 tested, 1% active;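 active = activation of at least 30% at 10 µM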;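 note: DNMT1 catalytic domain with a HinP1I cleavage step and a FAM/dabcyl DNA beacon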
STEP conf = STEP phosphatase inhibitor hit confirmation, biochemical, fluorescence intensity, single concentration; shares compounds with STEP block; recombinant STEP, OMFP fluorogenic substrate; inhibition, % at 20 µM; 520 tested, 32% active;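 note: 0% = enzyme with substrate plus DMSO and 100% = substrate without enzyme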
The depositor's hits bear a star; x = no result given. Unless noted, the rule behind the calls is not given here.

SMILES	SUMO1-SIM PPI	NadD inh	DNMT1 block	STEP block	LMPTP block	Scp-1 inhibitor	Scp1 confirm	Scp-1 MG ctr	Scp1 DSF	DNMT1 confirm	DNMT1 interf	STEP conf	others
CC(O)c1cccc(NC(=O)CCC(=O)O)c1 (stereo unspecified)	-6	2	-4	0	-1	-3	x	x	x	x	x	x
Cc1ccc(/C(N)=N/OC(=O)c2ccc3ccccc3c2)cc1	2	3	2	3	0	-15	x	x	x	x	x	x
CCOCCCn1c(=N)c(C(N)=S)cc2c(=O)n3cccc(C)c3nc21	-1	29	32	2	22	2	x	x	x	x	x	x
Cc1cc(=O)oc2cc(NC(=O)c3cccc(F)c3)ccc12	13	5	58*	91*	30	63*	35*	-17	-28	0	0	15
O=C(CSc1nnc2c(n1)[nH]c1ccc(F)cc12)NCc1ccc(F)cc1	-2	10	5	60*	12	65*	25	-10	x	x	x	-4
C=C(C)C(=O)Nc1cccc(C2=NOC3(C2)C[C@@H](C(N)=O)N(C(=O)/C=C/CC)C3)c1 (stereo partly specified)	64*	-1	109*	7	0	69*	57*	-13	-29	42*	1	x	DNMT1 interf DR=>99
O=C(O)Cc1cccc(=O)c(O)c1C(=O)O	18	-2	86*	68*	19	79*	54*	-9	6.3*	x	x	88*
COc1ccc2cc3c(N)nn(C(=O)c4cccc(F)c4)c3nc2c1	85*	-2	43	96*	26	96*	60*	-16	-22	x	x	21*
Cc1nc2cc(-c3ccc(Br)cc3)[nH]n2c(=O)c1Cl	12	5	7	97*	38	96*	20	-7	x	x	x	1
CC(=O)C1=C(C)NC(SCc2cccc3ccccc23)=C(C#N)C1c1ccco1 (stereo unspecified)	1	17	-16	1	2	-12	x	x	x	x	x	x
Cc1cc(N)n(-c2ccc(Oc3ccccc3)c(S(=O)(=O)O)c2)n1	10	-2	49	43*	7	75*	60*	-10	1	0	2	17
CCOC(=O)c1sc(NC(=O)Nc2ccccc2F)nc1C	-1	4	4	2	-1	-5	x	x	x	x	x	x
O=C(COc1ccc(/C=N/NC(=O)c2ccccc2O)cc1)Nc1ccccc1	1	10	-4	85*	67*	65*	65*	2	-11	x	x	24*
N#C/C(=C\c1ccc(OC(=O)c2ccc(Cl)s2)cc1)c1nc2ccccc2[nH]1	4	22	83*	71*	46	99*	74*	-10	-3	7	-5	25*
CC(=O)c1ccc(S(=O)(=O)Nc2cccc(-n3cnnn3)c2)cc1	21	5	100*	97*	18	77*	65*	-14	2	17	0	99*
Cn1c(=O)c(=O)n(C)c2cc(S(=O)(=O)N3CCCC3C(=O)NCc3cccnc3)ccc21 (stereo unspecified)	5	1	2	2	-1	-9	-7	-6	x	x	x	x
Cc1cccc(-n2nc3c(c2NC(=O)c2ccco2)CS(=O)(=O)C3)c1C	4	-2	1	-5	1	-9	x	x	x	x	x	x
COc1ccccc1C(=O)Nc1c2c(nn1-c1ccc([N+](=O)[O-])cc1)CS(=O)(=O)C2	-4	3	2	0	-1	-4	x	x	x	x	x	x
O=C(O)c1ccc2c(c1)C(=O)N(c1cccc(-c3nc4ccccc4s3)c1)C2=O	-5	9	1	81*	4	93*	86*	-6	5.4*	x	x	47*
COc1cccc(N2CCN(C(=O)NC3CCCCC3)CC2)c1	1	-2	6	-4	-2	-3	x	x	x	x	x	x
CCOc1ccc(N=C2NC(=O)S/C2=C\c2ccc(Cl)cc2)cc1	-4	1	84*	51*	47	112*	41*	-10	-2	0	-6	33
COc1cc(C2CC(=O)NC3=C2C(=O)CC(C)(C)C3)ccc1O (stereo unspecified)	1	5	-1	-3	-3	8	-22	-24	x	x	x	x
O=C(N/N=C/c1cccnc1)c1ccc(NC(=O)c2cccc(Cl)c2)cc1	61*	-2	-12	94*	21	70*	72*	-12	8.4*	x	x	61*
COc1cc(/C=N/NC(=O)c2ccccc2O)ccc1OCC(=O)Nc1ccccc1	11	7	0	62*	38	63*	70*	-11	-5	x	x	83*
O=C(Nc1cccc(Cl)c1)c1cccc(Oc2ccc([N+](=O)[O-])cc2Cl)c1	-3	3	-8	-2	2	-5	x	x	x	x	x	x
CC(OC(=O)c1cc2sccc2n1C)C(=O)NCC1CCCO1 (stereo unspecified)	1	4	4	0	-2	2	x	x	x	x	x	x

Source: PubChem (Sanford-Burnham Center for Chemical Genomics)
